Measurements taken from article PMC5433042 (Chemical Science, 2014).

How the values were obtained:
HeLa cells = assay: Resazurin cell viability assay, HeLa; format: cell-based, human
How it was run: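 HeLa cells are kept in DMEM with 5% FCS, penicillin/streptomycin, at 37 °C and 5% CO2. Cells are seeded in triplicate at 4 × 10^3 per well one day ahead, then exposed 48 h to increasing concentrations diluted in medium from 10 mg mL−1 DMSO stocks. Medium is then replaced with resazurin (0.2 mg mL−1 final) for 4 h at 37 °C, and resorufin fluorescence is read at ex 540/em 590 nm.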

B. subtilis 168 [1] = assay: BacLight membrane disruption assay; format: cell-based, Bacillus subtilis; conditions: 8 μg mL^–1 (2× MIC), nisin 0.75 μg mL^–1; 15 minutes
How it was run: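 B. subtilis 168 is grown in Belitzky minimal medium to early log phase and exposed for 15 min; untreated aliquot serves as control. Cells are stained 15 min with a 1:1 SYTO 9/propidium iodide mix (1 μL per mL cells), washed twice in 100 mM Tris/1 mM EDTA pH 7.5, then examined by fluorescence microscopy. Red or orange cells in the overlay indicate permeabilized membranes.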

[2] = test system: B. subtilis 1981 GFP-MinD; assay: GFP-MinD delocalization assay; format: cell-based, Bacillus subtilis; conditions: 8 μg mL^–1 (2× MIC), nisin 0.75 μg mL^–1; 15 minutes
B. subtilis 168 [3] = assay: Cell wall integrity assay; format: cell-based, Bacillus subtilis; conditions: 8 μg mL^–1 (2× MIC), nisin 0.75 μg mL^–1; 15 minutes

N.N.[Cl][Pt][Cl] [Cisplatin]
IC50 HeLa (HeLa cells; 48 h): 3.5 ± 0.9 μg mL^–1 | IC50 (HeLa cells; read-out: IC50 HeLa, 48 h): 11.5 ± 2.9 µM

nisin (ITSISLCTPGCKTGALMGCNMKTATCHCSIHVSK; not fully specified; Lantibiotic nisin-A; UniProt P13068 24-57, looked up)
membrane permeabilization, BacLight staining (B. subtilis 168 [1]): red fluorescencing cells | GFP-MinD localization (membrane depolarization) [2]: MinD delocalization | cell wall integrity after acetic acid/methanol fixation (B. subtilis 168 [3]): membrane extrusions
